# Source: ChEMBL document CHEMBL1806466, “2-Amino-4-methyl-5-phenylethyl substituted-7-N-benzyl-pyrrolo[2,3-d]pyrimidines as novel antitumor antimitotic agents that also reverse tumor resistance” (Bioorg Med Chem, 2011)
# Activity calls are given as the source filed them. The rule behind the calls is not given here.
# How the values were obtained:
# MCF7 [1] = experiment: Resistance factor, ratio of IC50 for Pgp-deficient human MCF7/VP cells expressing MRP1 in absence of vincristine to IC50 for drug sensitive human MCF7 cells in presence of 1 nM vincristine
# MCF7 [2] = experiment: Resistance factor, ratio of IC50 for drug-resistant […] human NCI/ADR cells expressing Pgp in absence of vinblastin to IC50 for drug-sensitive human MCF7 cells in presence of 50 nM vinblastin; type: functional
# NCI/ADR = experiment: Reversal of Pgp-mediated multidrug resistance in human NCI/ADR cells assessed as enhancement of cytotoxicity of vinblastine after 48 hrs by sulforhodamine B assay; type: cell-based
# Summary of the method: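 NCI/ADR cells plated at ~15% confluency and allowed 24 h to attach. […] Survival by SRB binding, each value the mean of three wells, with ethanol solvent controls. Pgp Antagonism Score = % survival without vinblastine / % survival with vinblastine.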
# [3] = target: Multidrug resistance-associated protein 1 (Homo sapiens, UniProt P33527); experiment: Reversal of MRP1-mediated multidrug resistance in human MCF7/VP cells assessed as enhancement of cytotoxicity of vincristine after 48 hrs by sulforhodamine B assay; type: cell-based
# Chain of Multidrug resistance-associated protein 1 (P33527 whole entry): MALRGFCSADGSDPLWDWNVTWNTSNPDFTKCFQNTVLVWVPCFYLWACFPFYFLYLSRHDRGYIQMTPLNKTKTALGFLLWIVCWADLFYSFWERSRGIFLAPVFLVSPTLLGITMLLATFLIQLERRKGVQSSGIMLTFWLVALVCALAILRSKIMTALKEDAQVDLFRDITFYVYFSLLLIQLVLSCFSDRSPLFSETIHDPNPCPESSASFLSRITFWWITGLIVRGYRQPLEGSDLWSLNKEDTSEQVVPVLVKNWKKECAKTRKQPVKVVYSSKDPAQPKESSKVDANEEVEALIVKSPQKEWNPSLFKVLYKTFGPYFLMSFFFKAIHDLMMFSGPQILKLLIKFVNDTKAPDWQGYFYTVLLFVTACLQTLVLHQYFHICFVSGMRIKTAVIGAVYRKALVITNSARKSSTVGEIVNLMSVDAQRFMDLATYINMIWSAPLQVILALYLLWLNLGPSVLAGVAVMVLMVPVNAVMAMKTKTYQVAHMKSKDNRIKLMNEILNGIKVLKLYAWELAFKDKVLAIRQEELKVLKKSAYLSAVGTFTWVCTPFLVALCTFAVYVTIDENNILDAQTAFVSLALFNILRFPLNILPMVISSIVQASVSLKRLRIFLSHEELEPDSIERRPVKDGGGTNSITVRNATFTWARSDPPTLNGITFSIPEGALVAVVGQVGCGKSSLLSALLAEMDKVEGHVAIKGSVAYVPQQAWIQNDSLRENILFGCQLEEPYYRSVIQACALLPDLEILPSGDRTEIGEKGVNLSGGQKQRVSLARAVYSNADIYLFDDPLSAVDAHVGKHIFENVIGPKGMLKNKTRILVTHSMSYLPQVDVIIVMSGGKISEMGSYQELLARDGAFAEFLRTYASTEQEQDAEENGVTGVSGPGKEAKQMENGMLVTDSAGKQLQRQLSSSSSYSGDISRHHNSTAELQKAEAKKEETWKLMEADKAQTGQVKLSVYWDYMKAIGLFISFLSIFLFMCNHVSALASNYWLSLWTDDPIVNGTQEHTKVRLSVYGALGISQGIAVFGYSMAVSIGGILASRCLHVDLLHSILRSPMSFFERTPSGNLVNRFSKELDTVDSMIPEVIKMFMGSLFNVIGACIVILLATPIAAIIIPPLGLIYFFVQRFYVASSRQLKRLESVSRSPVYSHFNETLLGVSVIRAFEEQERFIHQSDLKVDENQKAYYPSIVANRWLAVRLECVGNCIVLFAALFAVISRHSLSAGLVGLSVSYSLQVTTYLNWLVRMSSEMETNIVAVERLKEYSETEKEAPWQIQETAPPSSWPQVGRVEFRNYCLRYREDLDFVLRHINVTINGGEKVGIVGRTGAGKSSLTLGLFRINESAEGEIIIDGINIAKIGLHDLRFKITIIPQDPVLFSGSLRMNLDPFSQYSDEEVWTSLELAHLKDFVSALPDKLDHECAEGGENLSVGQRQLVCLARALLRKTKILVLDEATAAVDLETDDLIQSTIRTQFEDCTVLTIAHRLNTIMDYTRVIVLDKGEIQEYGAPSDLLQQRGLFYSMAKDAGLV
# Summary of the method: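 MCF-7/VP cells plated at ~15% confluency and allowed 24 h to attach. […] Survival by SRB binding. MRP1 Antagonism Score = % survival without vincristine / % survival with vincristine.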
# [4] = Cytotoxic activity against drug-resistant […]-deficient human NCI/ADR cells expressing Pgp after 48 hrs by sulforhodamine B assay; type: functional, cell-based; details: NCI/ADR-RES
# Summary of the method: (§1)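 Cells plated at ~15% confluency and allowed 24 h to attach, then exposed to varying test concentrations for 48 h. Survival by SRB binding, reported as % decrease in binding versus ethanol solvent controls, mean of three wells. For NCI/ADR, exposure with 0 or 50 nM vinblastine; for MCF-7/VP, with 0 or 1 nM vincristine.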
# [5] = Cytotoxic activity against Pgp-deficient human MCF7/VP cells expressing MRP1 after 48 hrs by sulforhodamine B assay; type: functional, cell-based
# Summary of the method: as §1
# MCF7 [6] = experiment: Cytotoxic activity against drug-sensitive Pgp-, MRP1-deficient human MCF7 cells after 48 hrs by sulforhodamine B assay; details: MCF7, 48 h
# Bos taurus = species: Bos taurus; experiment: Effect on bovine brain microtubule depolymerization assessed as decrease in absorbance at wavelength 340 nm after 15 mins
# Summary of the method: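 Bovine brain tubulin purified by three assembly/disassembly cycles followed by ion exchange. Tubulin at 2.5 mg/mL […] in 1 M glutamate, pH 6.6, with 4% DMSO, preincubated with compound at 0 °C for 15 min. 0.5 mM GTP then added and samples warmed to 37 °C. A340 monitored about 60 min.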
Activity (Bos taurus),SMILES,Ratio IC50 (MCF7 [1]),Ratio IC50 (MCF7 [2]),Activity (NCI/ADR),Activity [3],IC50 [4],IC50 [5],IC50 (MCF7 [6])
–,COc1ccccc1CCc1cn(Cc2ccccc2)c2nc(N)nc(C)c12,1.13,1.17,Active,Not Active,2.7 µM,2.6 µM,–
Active,COc1cccc(OC)c1CCc1cn(Cc2ccccc2)c2nc(N)nc(C)c12,0.91,0.54,Active,Not Active,12 µM,20 µM,22 µM
inactive,COc1cc(OC)c(OC)cc1CCc1cn(Cc2ccccc2)c2nc(N)nc(C)c12,1,0.66,inactive,Not Active,10 µM,15 µM,15 µM
Active,CC[C@]1(O)C[C@@H]2CN(CCc3c([nH]c4ccccc34)[C@@](C(=O)OC)(c3cc4c(cc3OC)N(C)[C@H]3[C@@](O)(C(=O)OC)[C@H](OC(C)=O)[C@]5(CC)C=CCN6CC[C@]43[C@@H]65)C2)C1 [VINBLASTINE],1.1,>134,–,–,> 375 µM,0.003 µM,–
inactive,COc1cc(CCc2cn(Cc3ccccc3)c3nc(N)nc(C)c23)cc(OC)c1,0.68,0.48,inactive,Active,12 µM,17 µM,25 µM
inactive,Cc1nc(N)nc2c1c(CCc1ccccc1Cl)cn2Cc1ccccc1,0.75,0.55,inactive,Not Active,11 µM,15 µM,20 µM
inactive,COc1cc(CCc2cn(Cc3ccccc3)c3nc(N)nc(C)c23)c(OC)c(OC)c1,1.26,0.66,Active,Active,33 µM,63 µM,50 µM
inactive,CC(=O)O[C@H]1C(=O)[C@@]2(C)[C@H]([C@H](OC(=O)c3ccccc3)[C@]3(O)C[C@H](OC(=O)[C@H](O)[C@@H](NC(=O)c4ccccc4)c4ccccc4)C(C)=C1C3(C)C)[C@]1(OC(C)=O)CO[C@@H]1C[C@@H]2O [PACLITAXEL],1.1,1080,–,–,2.7 µM,0.0028 µM,–
inactive,COc1ccc(CCc2cn(Cc3ccccc3)c3nc(N)nc(C)c23)cc1OC,0.41,0.29,inactive,Not Active,5 µM,7 µM,17 µM
inactive,COc1ccc(CCc2cn(Cc3ccccc3)c3nc(N)nc(C)c23)c(OC)c1,0.71,0.35,Active,Not Active,6 µM,12 µM,17 µM
Active,COc1ccc(CCc2cn(Cc3ccccc3)c3nc(N)nc(C)c23)c(OC)c1OC,1.11,0.61,inactive,Active,11 µM,20 µM,18 µM
Active,COc1cc(CCc2cn(Cc3ccccc3)c3nc(N)nc(C)c23)cc(OC)c1OC,0.83,0.83,inactive,Not Active,0.25 µM,0.25 µM,–
Active,CC[C@]1(O)C[C@H]2CN(CCc3c([nH]c4ccccc34)[C@@](C(=O)OC)(c3cc4c(cc3OC)N(C=O)[C@H]3[C@@](O)(C(=O)OC)[C@H](OC(C)=O)[C@]5(CC)C=CCN6CC[C@]43[C@@H]65)C2)C1 [VINCRISTINE],15.5,167,–,–,100 µM,0.0093 µM,–
